The results in this text go back to BindingDB's records for doi:10.1021/jm950700s (Schering-Plough Research Institute, 1997).

The IC50 is the concentration that inhibits the measured activity by half.

In experiment [1] the target is Potassium-transporting ATPase alpha chain 1/subunit beta (Oryctolagus cuniculus). Kind of experiment: Inhibition of H+/K+ ATPase as reduced acid formation in rabbit gastric glands.
For experiment [2], the target named is Potassium-transporting ATPase (Sus scrofa, UniProt P19156). Kind of experiment: Inhibition of purified H+/K+ ATPase at pH 7.4 as released inorganic phosphate from ATP using hog stomach gastric membrane vesicles. Put shortly:
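Gastric membrane vesicles from hog stomach were prepared by differential and zonal density gradient centrifugation. Activity was read as inorganic phosphate released from ATP at pH 7.4. Protein was measured by the Bradford method against a gammaglobulin standard.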

Chain of Potassium-transporting ATPase (P19156 whole entry, looked up): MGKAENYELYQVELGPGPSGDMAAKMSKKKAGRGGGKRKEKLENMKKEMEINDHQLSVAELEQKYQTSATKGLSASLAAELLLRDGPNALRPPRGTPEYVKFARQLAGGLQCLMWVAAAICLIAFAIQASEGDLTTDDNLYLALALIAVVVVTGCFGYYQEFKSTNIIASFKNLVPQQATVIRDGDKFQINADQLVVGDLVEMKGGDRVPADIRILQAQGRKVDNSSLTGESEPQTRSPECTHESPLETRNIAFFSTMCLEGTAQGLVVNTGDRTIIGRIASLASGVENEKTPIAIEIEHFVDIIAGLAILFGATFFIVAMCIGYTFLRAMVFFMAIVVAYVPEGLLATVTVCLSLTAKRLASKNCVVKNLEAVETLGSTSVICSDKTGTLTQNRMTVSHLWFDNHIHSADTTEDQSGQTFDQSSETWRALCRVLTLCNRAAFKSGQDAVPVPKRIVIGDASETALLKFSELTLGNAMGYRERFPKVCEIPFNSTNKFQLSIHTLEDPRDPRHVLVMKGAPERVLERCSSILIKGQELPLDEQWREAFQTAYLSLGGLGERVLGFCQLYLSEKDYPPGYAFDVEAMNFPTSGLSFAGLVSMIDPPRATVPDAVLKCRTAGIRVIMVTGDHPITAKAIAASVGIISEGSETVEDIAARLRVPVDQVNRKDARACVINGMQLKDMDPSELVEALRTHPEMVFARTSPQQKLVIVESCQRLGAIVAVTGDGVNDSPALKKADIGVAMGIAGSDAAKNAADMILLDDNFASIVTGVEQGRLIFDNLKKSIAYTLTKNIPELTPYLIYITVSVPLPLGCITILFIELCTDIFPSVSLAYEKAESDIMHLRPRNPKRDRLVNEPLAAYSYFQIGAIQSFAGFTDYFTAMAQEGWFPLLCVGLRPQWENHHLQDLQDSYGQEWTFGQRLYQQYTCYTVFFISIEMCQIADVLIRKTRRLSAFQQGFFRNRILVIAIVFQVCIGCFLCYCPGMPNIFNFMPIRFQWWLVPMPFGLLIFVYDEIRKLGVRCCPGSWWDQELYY

Consider `Cc1nc2c(C/C=C/c3ccccc3)cccn2c1CC#N`, for which the IC50 in experiment [1] is 442 µM; in experiment [2], 206 µM.

`Cc1nc2c(OCc3ccccc3)nccn2c1N`: in experiment [2], the IC50 came to 178 µM.
